Test results as given in ChEMBL document CHEMBL4033800, “Further Developments of the Phenyl-Pyrrolyl Pentane Series of Nonsteroidal Vitamin D Receptor Modulators as Anticancer Agents” (J Med Chem, 2018).
The source made the active and inactive calls. No cut-off for these calls is given here.

Experiments:
[1] = Drug uptake in human MCF7 cells at 1 uM after 10 mins by HPLC analysis; type: ADME, cell-based; conditions: mcf7, 10 min
Summary of the method: (§1)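 MCF7 cells were given 1 µM compound in medium with 10% FBS for 10 or 30 min. Cells and medium were extracted separately with chloroform/methanol (3:1, v/v) and analysed by HPLC. Mean ± SEM, n = 3.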

MCF7 [2] = assay: Antiproliferative activity against human MCF7 cells after 48 hrs by MTT assay; type: functional, cell-based; conditions: MCF7, 48 h
PC-3 = assay: Antiproliferative activity against human PC3 cells after 48 hrs by MTT assay; type: functional, cell-based; conditions: PC-3, 48 h
HepG2 = assay: Antiproliferative activity against human HepG2 cells after 48 hrs by MTT assay; type: functional, cell-based; conditions: HepG2, 48 h
L02 = assay: Antiproliferative activity against human L02 cells after 48 hrs by MTT assay; type: cell-based; conditions: L02, 48 h
[3] = biological target: T1, Vitamin D3 receptor (Homo sapiens) (UniProt P11473); assay: Transactivation of human GAL4-fused VRD expressed in HEK293 cells co-transfected with human RXRalpha/VDRE after 24 hrs by dual luciferase reporter gene assay; type: cell-based
T1 sequence (whole entry): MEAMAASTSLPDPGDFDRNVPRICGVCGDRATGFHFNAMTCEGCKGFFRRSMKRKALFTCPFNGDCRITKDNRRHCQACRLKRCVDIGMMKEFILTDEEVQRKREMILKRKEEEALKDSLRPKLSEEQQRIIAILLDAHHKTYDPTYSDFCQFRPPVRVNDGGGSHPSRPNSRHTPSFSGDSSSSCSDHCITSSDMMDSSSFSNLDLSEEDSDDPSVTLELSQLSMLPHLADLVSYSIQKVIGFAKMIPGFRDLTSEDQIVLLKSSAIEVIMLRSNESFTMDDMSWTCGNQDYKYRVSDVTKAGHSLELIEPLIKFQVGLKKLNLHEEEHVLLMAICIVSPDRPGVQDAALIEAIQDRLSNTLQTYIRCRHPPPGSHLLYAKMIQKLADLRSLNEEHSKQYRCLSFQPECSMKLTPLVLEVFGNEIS

MCF7 [4] = assay: Induction of cell cycle arrest in human MCF7 cells assessed as accumulation at G0/G1 phase at 1 uM after 24 hrs by propidium iodide-staining based flow cytometry (reference value: 56.03%); type: functional
MCF7 [5] = assay: Induction of cell cycle arrest in human MCF7 cells assessed as accumulation at G2/M phase at 1 uM after 24 hrs by propidium iodide-staining based flow cytometry (reference value: 12.41%); type: functional
MCF7 [6] = assay: Induction of apoptosis in human MCF7 cells assessed as viable cells at 1 uM after 24 hrs by Annexin V-FITC/propidium iodide-staining based flow cytometry (reference value: 98.2%); type: functional; conditions: MCF7, 24 h, read-out: Activity
MCF7 [7] = assay: Induction of apoptosis in human MCF7 cells assessed as early apoptotic cells at 1 uM after 24 hrs by Annexin V-FITC/propidium iodide-staining based flow cytometry (reference value: 1.74%); type: functional
MCF7 [8] = assay: Induction of apoptosis in human MCF7 cells assessed as late apoptotic cells at 1 uM after 24 hrs by Annexin V-FITC/propidium iodide-staining based flow cytometry (reference value: 0.062%); type: functional
MCF7 [9] = assay: Induction of apoptosis in human MCF7 cells assessed as necrotic cells at 1 uM after 24 hrs by Annexin V-FITC/propidium iodide-staining based flow cytometry (reference value: 0.031%); type: functional
MCF7 [10] = assay: Induction of cell cycle arrest in human MCF7 cells assessed as upregulation of p21 expression at 1 uM after 24 hrs by Western blot analysis; type: functional, cell-based
Summary of the method: (§2)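 p21 and p27 protein levels were measured by Western blot in MCF7 cells treated at 1 µM for 24 h.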

MCF7 [11] = assay: Induction of cell cycle arrest in human MCF7 cells assessed as upregulation of p27 expression at 1 uM after 24 hrs by Western blot analysis; type: functional, cell-based; summary of the method: as §2
MCF7 [12] = assay: Induction of cell cycle arrest in human MCF7 cells assessed as upregulation of p21 mRNA levels at 1 uM after 24 hrs by RT-qPCR analysis; type: functional, cell-based
Summary of the method: (§3)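 p21 and p27 mRNA levels were measured by real-time quantitative PCR in MCF7 cells treated at 1 µM for 24 h.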

MCF7 [13] = assay: Induction of cell cycle arrest in human MCF7 cells assessed as upregulation of p27 mRNA levels at 1 uM after 24 hrs by RT-qPCR analysis; type: functional, cell-based; summary of the method: as §3
MCF7 [14] = assay: Induction of apoptosis in human MCF7 cells assessed as upregulation of Bax mRNA levels at 1 uM after 24 hrs by RT-qPCR analysis; type: functional, cell-based
MCF7 [15] = assay: Induction of apoptosis in human MCF7 cells assessed as upregulation of Bak mRNA levels at 1 uM after 24 hrs by RT-qPCR analysis; type: functional, cell-based
[16] = Drug uptake in human MCF7 cells at 1 uM after 30 mins by HPLC analysis; type: ADME, cell-based; conditions: mcf7, 0.5 h; summary of the method: as §1
Mus musculus = assay: Toxicity in BALB/c nude mouse xenografted with human MCF7 cells assessed increase in serum calcium levels at 10 mg/kg, ip administered every other day relative to control; type: organism-based; conditions: in vivo
Summary of the method: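 MCF7 cells transplanted orthotopically into the breast of athymic nude mice. Dosing at 10 mg/kg i.p. in vehicle of polyoxyethylated castor oil/ethanol/saline 1:1:18, with vehicle and saline control groups. Body weight, tumor volume and serum calcium followed.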

MCF7 [17] = assay: Induction of apoptosis in human MCF7 cells xenografted in BALB/c nude mouse at 10 mg/kg, ip administered every other day by TUNEL assay; type: functional, organism-based
Summary of the method: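 Apoptosis in MCF7 orthotopic tumor sections from nude mice given 10 mg/kg i.p. was scored by TUNEL staining.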

[18] = AUC in Sprague-Dawley rat at 5 mg/kg, iv measured up to 48 hrs post administration by HPLC analysis; type: ADME, organism-based; set-up: dose 5 mg/kg, time < 48 hr, route intravenous; conditions: in vivo
Summary of the method: (§4)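 Male Sprague-Dawley rats (180−220 g), 4 per group, dosed at 5 mg/kg i.v., 20 mg/kg i.p. or 20 mg/kg p.o. Parameters given as mean ± SD (n = 4).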

[19] = Half life in Sprague-Dawley rat at 5 mg/kg, iv by HPLC analysis; type: ADME, organism-based; conditions: in vivo; summary of the method: as §4
[20] = MRT in Sprague-Dawley rat at 5 mg/kg, iv by HPLC analysis; type: ADME, organism-based; conditions: in vivo; summary of the method: as §4
[21] = AUC in Sprague-Dawley rat at 20 mg/kg, ip measured up to 48 hrs post administration by HPLC analysis; type: ADME, organism-based; set-up: time < 48 hr, dose 20 mg/kg, route intraperitoneal; conditions: in vivo; summary of the method: as §4
[22] = Half life in Sprague-Dawley rat at 20 mg/kg, ip by HPLC analysis; type: ADME, organism-based; conditions: in vivo; summary of the method: as §4
[23] = Bioavailability in Sprague-Dawley rat at 20 mg/kg, ip measured up to 48 hrs after administration by HPLC analysis; type: ADME, organism-based; conditions: in vivo; summary of the method: as §4
[24] = AUC in Sprague-Dawley rat at 20 mg/kg, po measured up to 48 hrs post administration by HPLC analysis; type: ADME, organism-based; set-up: time < 48 hr, dose 20 mg/kg, route oral; conditions: in vivo; summary of the method: as §4
[25] = Half life in Sprague-Dawley rat at 20 mg/kg, po by HPLC analysis; type: ADME, organism-based; conditions: in vivo; summary of the method: as §4
[26] = MRT in Sprague-Dawley rat at 20 mg/kg, po by HPLC analysis; type: ADME, organism-based; conditions: in vivo; summary of the method: as §4
[27] = Clearance in Sprague-Dawley rat at 20 mg/kg, po by HPLC analysis; type: ADME, organism-based; conditions: in vivo; summary of the method: as §4
[28] = Oral bioavailability in Sprague-Dawley rat at 20 mg/kg measured up to 48 hrs after administration by HPLC analysis; type: ADME, organism-based; conditions: in vivo; summary of the method: as §4

Row | SMILES | Drug uptake [1] | IC50 (MCF7 [2]) [nM] | IC50 (PC-3) [nM] | IC50 (HepG2) [nM] | IC50 (L02) [nM] | Activity [3] | Activity (MCF7 [4]) [%] | Activity (MCF7 [5]) [%] | viability at 1 µM (MCF7 [6]) [%] | Activity (MCF7 [7]) [%] | Activity (MCF7 [8]) [%] | Activity (MCF7 [9]) [%] | Activity (MCF7 [10]) | Activity (MCF7 [11]) | Activity (MCF7 [12]) | Activity (MCF7 [13]) | Activity (MCF7 [14]) | Activity (MCF7 [15]) | Drug uptake [16] | Activity (Mus musculus) | further results
1 | CCn1c(C(=O)NCCCN2CCOCC2)ccc1C(CC)(CC)c1ccc(OCCC(O)(CC)CC)c(C)c1 | 37.9% | 260 | 1570 | 1760 | 2860 | Dose-dependent effect | 70.41 | 6.96 | 87.3 | 9.72 | 2.83 | 0.2 | Active | Active | Active | Active | Active | Active | 38.2% | Non-Toxic | Activity (MCF7 [17]): Active; AUC at 48 h [18]: 10400 ng·h/mL; half-life [19]: 4.75 h; MRT [20]: 7.55 h; AUC at 48 h [21]: 25900 ng·h/mL; half-life [22]: 11.7 h; bioavailability [23]: 62.5%; AUC at 48 h [24]: 15300 ng·h/mL; half-life [25]: 11.3 h; MRT [26]: 15.9 h; CL/F [27]: 21.8 mL/min; bioavailability [28]: 36.8%
2 | CCN(CC)CCCNC(=O)c1ccc(C(CC)(CC)c2ccc(OCCC(O)(CC)CC)c(C)c2)n1CC | Active | 57 | 40 | 150 | 370 | Dose-dependent effect | 70.15 | 4.72 | 85.7 | 9.59 | 4.49 | 0.23 | Active | Active | Active | Active | Active | Active | Active | Non-Toxic | Activity (MCF7 [17]): Active; AUC at 48 h [18]: 25200 ng·h/mL; half-life [19]: 2.97 h; MRT [20]: 3.85 h; AUC at 48 h [21]: 30500 ng·h/mL; half-life [22]: 6.21 h; bioavailability [23]: 30.2%; AUC at 48 h [24]: 21500 ng·h/mL; half-life [25]: 6.82 h; MRT [26]: 11 h; CL/F [27]: 15.5 mL/min; bioavailability [28]: 21.3%
